31 compounds from ChEMBL document CHEMBL1138932, “Synthesis and anti-hepatitis B virus activity of novel benzimidazole derivatives” (J Med Chem, 2006) can be followed below.

The source made the active and inactive calls. No cut-off for these calls is given here.

Experiment [1] has as its system HepG2. Put plainly: Selectivity index, CC50 for HepG2.2.15 cells/IC50 for HBV. In kind it is functional. The gist of the method: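 Ratio CC50/IC50. CC50 is the concentration giving 50% extinction of HepG 2.2.15 cells. IC50 is the concentration giving 50% inhibition of cytoplasmic HBV-DNA synthesis.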
A further experiment has as its system Hepatitis B virus. Put plainly: Inhibition of HBV DNA replication. The experiment is classed as functional, organism-based. The gist of the method:
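Antiviral assay in HepG 2.2.15 cells; read-out is cytoplasmic HBV-DNA synthesis. IC50 is the concentration giving 50% inhibition of HBV DNA synthesis.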

The subject of experiment [2] is HepG2. Kind of experiment: Cytotoxicity against HepG2.2.15 cells. In kind it is functional. Conditions: Homo sapiens. The gist of the method:
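HepG 2.2.15 cells exposed to compound; CC50 taken as the concentration required for 50% extinction of the cells.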

By IC50 is commonly meant the concentration that gives 50% inhibition. Read a high IC50 as lower potency. Usually CC50 stands for the concentration that lowers cell viability or growth by half. Low readings indicate greater toxicity to the cells, high ones lower toxicity to the cells. Regarding `O=C1c2ccccc2C(=O)N1CCc1nc2ccccc2n1S(=O)(=O)c1ccccc1`, the Selectivity index in the experiment on HepG2 [1] amounted to 13. In addition, in the experiment on Hepatitis B virus, the IC50 was 2.2 µM. Also, half-maximal cytotoxicity in the experiment with HepG2 [2] (CC50) was put at 28 µM.

In the experiment on HepG2 [1], `Cc1ccc(S(=O)(=O)n2c(CCN3C(=O)c4ccccc4C3=O)nc3cc(F)c(F)cc32)cc1` displayed a Selectivity index of 26. Further, in the experiment with Hepatitis B virus, half-maximal inhibition (IC50) required 1.2 µM. In the experiment with HepG2 [2], this compound displayed a CC50 of 31 µM.

In the experiment with HepG2 [1], `O=C1c2ccccc2C(=O)N1CCc1nc2cc(Cl)c(Cl)cc2[nH]1` gave a Selectivity index of 1. For the same compound, in the experiment on Hepatitis B virus, half-maximal inhibition (IC50) required 300 µM. This compound also had a CC50 with HepG2 [2] of 330 µM.

For the compound `Cc1ccc(S(=O)(=O)n2c(CCN3C(=O)c4ccccc4C3=O)nc3ccccc32)cc1`, in the experiment with HepG2 [1], the Selectivity index came to 75. In addition, the 50% inhibitory concentration (IC50) with Hepatitis B virus came to 2.2 µM. For the same compound, the CC50 in the experiment with HepG2 [2] worked out at 164 µM.

`Cn1c(CCc2ccncc2)nc2cc(Cl)c(Cl)cc21` gave a Selectivity index in the experiment on HepG2 [1] of 8. Besides, it took 4.6 µM to reach half-maximal inhibition with Hepatitis B virus (IC50). Moreover, the CC50 with HepG2 [2] was 35.8 µM.

With `Cc1ccc(S(=O)(=O)n2c(CCN3C(=O)C=CC3=O)nc3cc(Cl)c(Cl)cc32)cc1`, the Selectivity index in the experiment on HepG2 [1] was found to be 49. Moreover, the IC50 in the experiment on Hepatitis B virus is 0.68 µM. This compound also came in with a CC50 in the experiment on HepG2 [2] of 33 µM.

Consider `O=C1c2ccccc2C(=O)N1CCc1nc2cc(F)c(F)cc2n1S(=O)(=O)c1ccccc1[N+](=O)[O-]`, for which, in the experiment with HepG2 [1], the Selectivity index was 120. In the experiment with Hepatitis B virus, this compound showed a half-maximal inhibitory concentration (IC50) of 0.64 µM. The cytotoxic concentration (CC50) in the experiment on HepG2 [2] was determined as 77 µM.

Compound `O=C1c2ccccc2C(=O)N1CCc1nc2ccccc2n1S(=O)(=O)c1cccc(C(F)(F)F)c1` yielded a Selectivity index with HepG2 [1] of 0.3. The concentration for half-maximal inhibition (IC50) with Hepatitis B virus turned out to be 30.4 µM. The half-maximal cytotoxic concentration (CC50) in the experiment with HepG2 [2] amounted to 10 µM.

`Cc1ccc(S(=O)(=O)n2c(CCN3Cc4ccccc4C3=O)nc3cc(Cl)c(Cl)cc32)cc1` showed a Selectivity index in the experiment with HepG2 [1] of 7. This compound also showed a half-inhibitory concentration (IC50) in the experiment with Hepatitis B virus of 3.4 µM. In the experiment on HepG2 [2], the 50% cytotoxic concentration (CC50) is 23 µM.

On to `Cc1ccc(Cn2c(CCN3C(=O)c4ccccc4C3=O)nc3cc(Cl)c(Cl)cc32)cc1`, for which, in the experiment with HepG2 [1], the Selectivity index is listed as above 714. Also, half-maximal inhibition in the experiment on Hepatitis B virus (IC50) required 0.7 µM. Besides, the cytotoxic concentration (CC50) in the experiment on HepG2 [2] was above 500 µM.

In the experiment with HepG2 [1], `Cc1ccc(C(=O)n2c(CCN3C(=O)c4ccccc4C3=O)nc3cc(Cl)c(Cl)cc32)cc1` had a Selectivity index above 19. Also, the IC50 in the experiment with Hepatitis B virus stood at 53.2 µM. This compound also returned a 50% cytotoxic concentration (CC50) in the experiment on HepG2 [2] above 1000 µM.

In the case of `CS(=O)(=O)n1c(CCN2C(=O)c3ccccc3C2=O)nc2cc(Cl)c(Cl)cc21`, the result with Hepatitis B virus was inactive. The compound also had a CC50 with HepG2 [2] of 175 µM.

In the experiment with HepG2 [1], `Cc1ccc(S(=O)(=O)n2c(CCN3C(=O)c4ccccc4C3=O)nc3cc(Cl)c(Cl)cc32)cc1` showed a Selectivity index of 299. The same compound displayed an IC50 with Hepatitis B virus of 2.9 µM. This compound also displayed a 50% cytotoxic concentration (CC50) in the experiment on HepG2 [2] of 867 µM.

As to `Cn1c(CCc2ccco2)nc2cc(Cl)c(Cl)cc21`, in the experiment on Hepatitis B virus, the outcome was inactive. The compound further yielded a half-maximal cytotoxic concentration (CC50) with HepG2 [2] of 5.9 µM.

For `Cn1c(CCN2C(=O)c3ccccc3C2=O)nc2cc(Cl)c(Cl)cc21`, the Selectivity index in the experiment with HepG2 [1] was above 1111. This compound yielded an IC50 in the experiment with Hepatitis B virus of 0.9 µM. The cytotoxic concentration (CC50) with HepG2 [2] was above 1000 µM.

On to `Cc1ccc(S(=O)(=O)n2c(CN3C(=O)c4ccccc4C3=O)nc3cc(Cl)c(Cl)cc32)cc1`, for which the Selectivity index with HepG2 [1] was determined as 180. In the experiment with Hepatitis B virus, this compound registered a half-inhibitory concentration (IC50) of 0.5 µM. The compound further yielded a 50% cytotoxic concentration (CC50) with HepG2 [2] of 90 µM.

In the case of `O=C1c2ccccc2C(=O)N1CCc1nc2cc(F)c(F)cc2n1S(=O)(=O)c1ccc(C(F)(F)F)cc1`, the Selectivity index in the experiment with HepG2 [1] is 3. For the same compound, in the experiment with Hepatitis B virus, half-maximal inhibition (IC50) was put at 3.2 µM. The same compound showed a 50% cytotoxic concentration (CC50) in the experiment with HepG2 [2] of 11 µM.

Regarding `Nc1ncnc2c1ncn2CCOCP(=O)(O)O` [ADEFOVIR], the Selectivity index in the experiment with HepG2 [1] is 156. This compound showed an IC50 in the experiment with Hepatitis B virus of 1.3 µM. In the experiment on HepG2 [2], this compound gave a CC50 of 203 µM.

In turn, `O=C1c2ccccc2C(=O)N1CCc1nc2cc(Cl)c(Cl)cc2n1S(=O)(=O)c1ccc([N+](=O)[O-])cc1` showed a Selectivity index in the experiment with HepG2 [1] of 4. This compound also registered a concentration for half-maximal inhibition (IC50) in the experiment with Hepatitis B virus of 50.2 µM. For the same compound, the midpoint of cytotoxicity in the experiment on HepG2 [2], the CC50, lay at 181 µM.

With `Cn1c(CCc2cccs2)nc2cc(Cl)c(Cl)cc21`, the outcome in the experiment on Hepatitis B virus was inactive. In addition, in the experiment with HepG2 [2], the CC50 is 16 µM.

As to `Cn1c(CCC2CCCCC2)nc2cc(Cl)c(Cl)cc21`, in the experiment with HepG2 [1], the Selectivity index is above 27. This compound also displayed a concentration for half-maximal inhibition (IC50) with Hepatitis B virus of 18.5 µM. This compound returned a cytotoxic concentration (CC50) in the experiment on HepG2 [2] above 500 µM.

In the experiment with HepG2 [1], `Cc1ccc(S(=O)(=O)n2c(N3C(=O)c4ccccc4C3=O)nc3cc(Cl)c(Cl)cc32)cc1` came in with a Selectivity index of 6. The IC50 in the experiment with Hepatitis B virus stood at 19.4 µM. Further, it took 122 µM to reach half-maximal cytotoxicity in the experiment with HepG2 [2] (CC50).

In the experiment on HepG2 [1], `Cc1ccc(Cn2c(CCN)nc3cc(Cl)c(Cl)cc32)cc1` showed a Selectivity index of 3. Moreover, 1.4 µM corresponded to half-maximal inhibition with Hepatitis B virus (IC50). The compound further had a 50% cytotoxic concentration (CC50) in the experiment with HepG2 [2] of 4 µM.

As to `Cn1c(CCC2CCCO2)nc2cc(Cl)c(Cl)cc21` (centres undefined), the Selectivity index in the experiment with HepG2 [1] was determined as 5. Moreover, half-maximal inhibition with Hepatitis B virus (IC50) required 10.3 µM. The half-maximal cytotoxic concentration (CC50) in the experiment on HepG2 [2] was found to be 56 µM.

Compound `O=C1c2ccccc2C(=O)N1CCc1nc2cc(F)c(F)cc2n1S(=O)(=O)c1cccc([N+](=O)[O-])c1` gave a Selectivity index with HepG2 [1] of 71. Moreover, the half-maximal inhibitory concentration (IC50) in the experiment on Hepatitis B virus stood at 0.14 µM. In the experiment on HepG2 [2], this compound showed a half-maximal cytotoxic concentration (CC50) of 10 µM.

For `COc1ccc(S(=O)(=O)n2c(CCN3C(=O)c4ccccc4C3=O)nc3cc(Cl)c(Cl)cc32)cc1`, the Selectivity index in the experiment with HepG2 [1] is 26. Also, the half-inhibitory concentration (IC50) in the experiment on Hepatitis B virus was found to be 7.2 µM. This compound also came in with a half-maximal cytotoxic concentration (CC50) with HepG2 [2] of 189 µM.

Consider `Cn1c(CCc2ccccc2)nc2cc(Cl)c(Cl)cc21`, for which the result in the experiment with Hepatitis B virus was inactive. This compound also showed a half-maximal cytotoxic concentration (CC50) in the experiment with HepG2 [2] of 15.3 µM.

As for `CCCc1nc2cc(Cl)c(Cl)cc2n1C`, in the experiment on HepG2 [1], the Selectivity index is listed as 6. This compound also had an IC50 with Hepatitis B virus of 3.9 µM. In the experiment on HepG2 [2], this compound gave a CC50 of 24.6 µM.

For the compound `CC(C)c1ccc(S(=O)(=O)n2c(CCN3C(=O)c4ccccc4C3=O)nc3cc(Cl)c(Cl)cc32)cc1`, the Selectivity index in the experiment with HepG2 [1] turned out to be 24. This compound also registered a 50% inhibitory concentration (IC50) with Hepatitis B virus of 0.7 µM. The compound also returned a CC50 in the experiment with HepG2 [2] of 17 µM.

For `Nc1ccn([C@@H]2CS[C@H](CO)O2)c(=O)n1` [LAMIVUDINE], the Selectivity index in the experiment on HepG2 [1] is recorded as above 2632. This compound also yielded a half-inhibitory concentration (IC50) in the experiment on Hepatitis B virus of 0.38 µM. Further, the 50% cytotoxic concentration (CC50) in the experiment with HepG2 [2] was above 1000 µM.

Regarding `Cc1ccc(S(=O)(=O)n2c(CCCN3C(=O)c4ccccc4C3=O)nc3cc(Cl)c(Cl)cc32)cc1`, in the experiment on HepG2 [1], the Selectivity index is on record as 38. In the experiment with Hepatitis B virus, the IC50 stood at 0.34 µM. In addition, in the experiment on HepG2 [2], it took 13 µM to reach half-maximal cytotoxicity (CC50).
